# Bioassay records from PubChem BioAssay.
# Hits are enriched below; roughly 1.6% of the tested compounds scored in any of these assays.
# Pemphigus Ab inh = human desmoglein-3 autoantibody binding inhibition; P32926; DSG3-coupled beads, scFv-anti-DSG3-GFP binding, flow cytometry; stronger effect = lower value; binding (percent of control), % at 10 µM; 310,000 tested, 0.48% active; AID 588358;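 active means binding more than 3 SD below its plate's average and above zero; inconclusive means below that plate limit but binding exactly zero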;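 further: hits lower antibody fragment binding to DSG3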
# HDAC3 inhib = blocks human histone deacetylase 3; O15379; recombinant HDAC3, fluorogenic peptide/trypsin coupled, fluorescence; inhibition, % at 8.3 µM; 320,000 tested, 0.15% active; in the data active means inhibition above about 26%, passing the limit was not always enough; inconclusive means no clear call, values can overlap the other calls
# GASC-1 inh = blocks human GASC-1 demethylase activity; Q9H3R0; GST-JMJD2C(1-420) H3K9me3 demethylation, DELFIA europium; inhibition, % at 2.35 µM; 330,000 tested, 0.069% active; AID 2099;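 active means more than half of a compound's replicate wells show inhibition beyond 50%, single wells judged on their own value; inconclusive means some, but no more than half, of replicates pass 50% inhibition; inactive means no replicate passes 50% inhibition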;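 further: signal counts dimethyl H3K9 product captured on neutravidin plate; 0% = median of DMSO wells and 100% = 0.3 times that DMSO median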
# LANA-H2B inh = blocks KSHV LANA binding to histone H2A/H2B; inhibition, % (concentration not given with the values); 320,000 tested, 0.6% active; cell-free LANA-H2A/H2B peptide, fluorescence polarization; in the data active means inhibition mostly above about 10%, no sharp cut-off; inactive means mostly below about 6.7%
# Target sequence (Q9QR71 whole entry, looked up): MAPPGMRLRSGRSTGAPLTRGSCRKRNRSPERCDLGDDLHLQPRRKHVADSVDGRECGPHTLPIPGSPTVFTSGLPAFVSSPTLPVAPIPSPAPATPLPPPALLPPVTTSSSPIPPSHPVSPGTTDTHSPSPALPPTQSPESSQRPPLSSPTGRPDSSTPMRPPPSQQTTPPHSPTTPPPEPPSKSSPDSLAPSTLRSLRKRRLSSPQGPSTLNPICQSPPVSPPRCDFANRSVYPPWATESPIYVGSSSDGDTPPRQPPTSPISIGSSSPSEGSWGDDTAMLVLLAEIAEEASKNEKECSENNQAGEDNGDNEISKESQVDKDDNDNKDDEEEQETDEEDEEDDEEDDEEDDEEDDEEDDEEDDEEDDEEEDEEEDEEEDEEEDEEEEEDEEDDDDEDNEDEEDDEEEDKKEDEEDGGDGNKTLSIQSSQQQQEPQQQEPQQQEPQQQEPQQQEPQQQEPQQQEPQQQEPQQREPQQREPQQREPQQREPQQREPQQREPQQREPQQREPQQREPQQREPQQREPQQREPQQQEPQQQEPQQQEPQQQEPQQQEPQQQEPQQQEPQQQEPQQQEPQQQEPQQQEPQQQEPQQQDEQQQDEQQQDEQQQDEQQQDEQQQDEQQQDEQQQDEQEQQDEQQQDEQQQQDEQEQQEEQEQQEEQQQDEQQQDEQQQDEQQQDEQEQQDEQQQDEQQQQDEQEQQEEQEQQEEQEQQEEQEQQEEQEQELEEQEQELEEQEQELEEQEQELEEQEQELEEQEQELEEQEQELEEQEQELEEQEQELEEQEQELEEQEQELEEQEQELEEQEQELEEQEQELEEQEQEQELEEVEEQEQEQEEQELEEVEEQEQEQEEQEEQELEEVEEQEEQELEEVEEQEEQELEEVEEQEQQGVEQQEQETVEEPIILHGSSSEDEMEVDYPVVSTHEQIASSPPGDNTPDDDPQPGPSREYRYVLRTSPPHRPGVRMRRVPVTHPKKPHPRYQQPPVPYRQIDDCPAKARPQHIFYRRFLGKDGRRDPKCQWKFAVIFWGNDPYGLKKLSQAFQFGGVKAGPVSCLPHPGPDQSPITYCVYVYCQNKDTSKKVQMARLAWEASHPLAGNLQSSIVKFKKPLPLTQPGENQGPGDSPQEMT
# Arr AP2 block = inhibitors of human beta-arrestin and AP2 interaction; FITC-arrestin peptide / GST-AP2 beads, flow cytometry; AP2 beta2 appendage carries R879A mutation; inhibition, % at 10 µM; 340,000 tested, 0.31% active;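 active means inhibition above a set limit, near 3 SD of compounds lacking own fluorescence, cut at about 54% in these data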;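 further: plate controls were DMSO wells for no effect and 5 µM unlabelled arrestin peptide for full effect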
#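 test system = AP2 appendage R879A on GSH beads | buffer or medium = PBS plus Tween 20 (0.05%) and BSA (0.1%) | incubation = 12 min plus 1 h, RT | detection = bead flow cytometry, FITC channel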
# T cell modulator = T cell immune modulation candidate | 2C CD8+ T cell-vesicle binding, flow cytometry; stronger effect = lower value | response (vesicle binding), % at 7 µM | 330,000 tested, 0.068% active | AID 2052;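 active means response, share of CD8 T cells binding vesicles, and their 90th percentile fluorescence all below set limits, cut at about 80% in these data, passing the limit was not always enough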;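 further: values below 100% mean blocked vesicle binding to the CD8+ T cells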
#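 Assay system – 2C mouse CD8+ T cells · Also added – QL9-loaded Drosophila micro-vesicles · Timing – Cell–vesicle co-incubation 1.5 h at 37 °C, staining 20 min on ice · Signal – flow cytometry of vesicle-bound cells · Measure – percent CD8+ FL2 mean versus row control · Controls – Peptide-free naked vesicles (low) and QL9 vesicles with 0.7% DMSO vehicle (high)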
# * = called active by the depositor; i = inactive; ? = inconclusive; · = no result given; ! = a repeat was not active.
SMILES,Pemphigus Ab inh,HDAC3 inhib,GASC-1 inh,LANA-H2B inh,Arr AP2 block,T cell modulator
COc1ccc(-c2csc(NC3CCCCC3)n2)c(OC)c1,96,6,16,-2,-9,291
COc1ccc(CNC(=O)CC2C[C@H](C(=O)N3CCCCC3)[C@@]3(C)c4[nH]c5ccccc5c4CCN3C2=O)cc1OC (stereo partly drawn),104,-4,17,0,36,301
CC(NC(C(=O)c1ccccc1)c1ccccc1)c1ccccc1 (stereo not drawn),·,·,·,·,6,·
CSc1ccc(CN(C)CC(=O)NC(=O)NCCC2=CCCCC2)cc1,·,3,3,-7,8,677
CC(=O)Nc1ccc(C(=O)COC(=O)c2ccco2)c(F)c1,107,3,6,0,-3,423
COC(=O)c1ccc(OC(=O)c2ccco2)cc1,105,56*,-6,1,2,159
O=C(N1CCOCC1)n1nnc2ccccc21,96,0,-19,-1,0,140
O=C1C=C(c2ccc3ccccc3c2)C[C@@H](c2ccc(F)cc2)C1,104,1,0,21*,-1,566
C=CC[C@@H](CC(=O)N(CCO)Cc1ccccc1)C(=O)N[C@@H](COC(=O)[C@@H](CC=C)Cc1ccc(F)cc1)Cc1ccccc1,·,35*,·,4,-4,i
Cc1ccccc1C1CC(c2ccc(F)cc2)Nc2nc(N)nn21 (stereo not drawn),112,-1,-4,3,-10,171
CC(C)c1ccc(NC2CCCN(C(=O)CN3CCCCC3=O)C2)cc1 (stereo not drawn),110,·,·,·,·,·
CC1C2CC(C(CN(C)C)/C2=N/O)C1(C)C (stereo not drawn),96,2,-4,66*,6,402
O=C(Cc1ccccc1)NCc1n[nH]c(=S)n1-c1ccccc1,12*,4,-1,-1,30,298
CCOC(=O)c1c(CSc2ccccc2)n(C)c2ccc(O)c(CN3CCOCC3)c12,95,6,4,18*,3,520
COc1ccccc1C(=O)Nc1ccc2c(c1)nc1n2CCN(Cc2ccccc2)C1,109,-7,2,16*,20,i
COc1cc2c(cc1OC)C(C)=NC1(CCCCC1)C2,103,·,2,8.0*,1,262
CCOc1ccccc1OCCCC(=O)NNC(=O)c1ccc(F)cc1,142,·,·,·,6,115
CCn1c(SCC(=O)N2CCC(C)CC2)nc2c(c1=O)SC(C)C2 (stereo not drawn),?,1,-5,1,-7,432
NNc1ncnc2c1cnn2-c1ccccc1,95,6,-2,26*,-4,350
CNC(=O)CN(C)S(=O)(=O)c1ccc(F)cc1,79*,-1,-10,8,-6,90
O=C(C[n+]1ccc(-c2ccccc2)cc1)Nc1ccc([N+](=O)[O-])cc1,103,4,12,5,-1,587
CC(=O)c1cccc(NC(=O)C2CCCN2S(=O)(=O)c2ccccc2C(F)(F)F)c1 (stereo not drawn),69*,·,·,·,·,·
COC(=O)[C@]1(C)N[C@H](CN(C)C(=O)Nc2ccc(OC)cc2)[C@@H]2C(=O)N(C)C(=O)[C@@H]21,80*,4,-53,0,-1,i
COc1ccc(/C=N/Nc2nc(C(=O)O)cs2)cc1,113,-1,18,2,-10,326
Cc1ccccc1CN1CCN(CC(=O)NCc2ccccc2)CC1,112,0,9,21*,1,185
SMILES,Pemphigus Ab inh,HDAC3 inhib,GASC-1 inh,LANA-H2B inh,Arr AP2 block,T cell modulator
Cc1c(-n2c(SCC(=O)NC(C)C)nc3ccccc3c2=O)c(=O)n(-c2ccccc2)n1C,112,6,14,5,21,236
C=CC[C@H](CC(=O)N(CCO)Cc1ccccc1)C(=O)N[C@H](COC(=O)[C@@H](CC=C)Cc1ccc(F)cc1)Cc1c[nH]c2ccccc12,97,41*,-5,4,21,326
COC(=O)c1ccc2c(=O)[nH]c(COC(=O)CCC(=O)c3ccc(Cl)cc3)nc2c1,102,-3,2,3,-2,184
O=C(CCNS(=O)(=O)c1ccccc1F)NC1CCCCCC1,95,1,·,3,37,280
CN(C)C(=C(C#N)C#N)N1CCN(c2ccc(Cl)cc2)CC1,107,3,19,2,-1,144
Nc1nnc(SCCCOc2ccc(F)cc2)s1,113,-1,-32,25*,23,430
Nc1cc(-c2ccc(Br)cc2)nn1S(=O)(=O)c1ccccc1,62*,7,3,0,-5,495
CCOc1ccccc1N1CCN(C(=O)c2cc3cc(OC)ccc3[nH]2)CC1,100,1,13,-3,23,452
CCOC(=O)N1C(=O)[C@@](CC)(c2ccccc2)N1C(=O)OCC,97,35*,-9,1,0,185
O=c1nc(SCc2cccc(C(F)(F)F)c2)nc2ccccn12,92,2,33,17*,-5,392
O=S(=O)(c1ccc(SCc2ccc(Br)cc2)nc1)N1CCCCC1,96,·,·,·,40,·
COc1ccc(C2C(C(=O)c3ccc(C)o3)=C(O)C(=O)N2c2cc(C)on2)cc1OC (stereo not drawn),100,0,-2,0,4,164
O=C(CNC(=O)c1ccc(Cl)c([N+](=O)[O-])c1)OC1CCCCC1=O (stereo not drawn),96,7,1,1,0,157
CC(OC(=O)c1ccc(NS(=O)(=O)c2cccs2)cc1)C(=O)N(C)C1CCCCC1 (stereo not drawn),86,0,0,2,4,296
Cc1cc2cc(CNC(=O)Cc3cccs3)ccc2n1C,64*,·,0,4,4,974
COc1ccc(CC(=O)Nc2ccc(-c3cn4cccc(C)c4n3)cc2)cc1OC,105,1,-7,-2,0,245
Cc1ccc(-c2nc3ccccc3s2)cc1NC(=O)c1cc(-n2cnnc2)ccc1Cl,76*,-3,-2,-2,0,593
O=c1c2cnn(-c3ccccc3)c2nc(-c2ccco2)n1-c1ccccc1,103,3,·,-5,0,433
COC(=O)C(Cc1ccccc1)NC(=O)CCC(=O)NC(C)CCc1ccccc1 (stereo not drawn),106,-6,-7,14*,9,456
CCn1cnc2c([N+](=O)[O-])c(NS(=O)(=O)c3ccc(C)cc3)ccc21,103,-1,3,-1,-1,276
O=C(NC1CCCCC1)c1cc(-c2cccs2)on1,105,-3,0,3,4,74
O=C(CN1CCN(S(=O)(=O)N2CCCCC2)CC1)Nc1ccc(Cl)c(Cl)c1,109,10,-11,45*,16,106
CCOc1ccc(NC(=O)C2CC(=O)N(c3ccc4c(c3)OCCO4)C2)cc1OCC (stereo not drawn),106,3,2,-4,2,360
COc1ccc2ccccc2c1/C=N\NC(=O)c1ccc(C)s1,114,6,0,5,-8,126
CN(C)c1ccc(C#Cc2ccc3cc(CCCO)oc(=O)c3c2)cc1,84*,1,-2,3,-3,198
COC(=O)C(CC(C)C)NC(=O)c1ccc([N+](=O)[O-])c(C)c1 (stereo not drawn),94,-6,-12,2,3,82
C=CCNC(=S)NNC(=O)c1ccc(OCC(C)C)cc1,97,0,8,19*,0,72
O=C(COc1ccc(F)cc1)OCCN1CCOCC1,106,11,-5,34*,-6,299
